Data taken from ChEMBL document CHEMBL3244394, “N7-Substituted 7-aminoactinomycin D analogues. Synthesis and biological properties” (J Med Chem, 1978).
Values after ≈ are worked out from the molar mass of the structure shown. *1 amine or outer side, *2 acyl side, *3 side chain or, on linkers, in order; H or OH if unused. Where a SMILES comes first, the peptide text is derived from it. Bridges are numbered along the chain shown (N, C = ends). Roman numbers before positions name the chains, in order. [ ]: non-standard residue; d: D form. Actinocin(9to1) = Cc1c2oc3c(C)ccc(C(=O)[*:1])c3nc-2c(C(=O)[*:2])c(N)c1=O; NMeV = CN[C@H](C(=O)O)C(C)C; Sar = CNCC(=O)O

Key:
P388 [1] = assay: Antitumor activity against mouse P388 cells allografted in BDF1 hybrid mouse assessed as increase of host life span at 150 ug/kg qd for 4 days; type: functional; details: P388, 96 h
How it was run: (§1)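 P388 leukemia, 10⁶ cells, implanted ip in male BDF₁ mice, seven per group. Compounds given in saline once daily on four successive days starting 1 day after implantation (qd 1-4).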

[2] = Cytotoxicity against human CCRF-CEM cells; type: cell-based; details: read-out: ID50 (the source's name)
How it was run: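 In vitro growth-inhibition assay on human lymphoblastic leukemia CCRF-CEM cells grown in suspension culture. The values are relative cytotoxicity.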

P388 [3] = assay: Antitumor activity against mouse P388 cells allografted in BDF1 hybrid mouse assessed as increase of host life span at 800 ug/kg qd for 4 days; type: functional; details: P388, 96 h; how it was run: as §1
P388 [4] = assay: Antitumor activity against mouse P388 cells allografted in BDF1 hybrid mouse assessed as increase of host life span at 500 ug/kg qd for 4 days; type: functional; details: P388, 96 h; how it was run: as §1
P388 [5] = assay: Antitumor activity against mouse P388 cells allografted in BDF1 hybrid mouse assessed as increase of host life span at 225 ug/kg qd for 4 days; type: functional; details: P388, 96 h; how it was run: as §1
P388 [6] = assay: Antitumor activity against mouse P388 cells allografted in BDF1 hybrid mouse assessed as increase of host life span at 1500 ug/kg qd for 4 days; type: functional; details: P388, 96 h; how it was run: as §1
P388 [7] = assay: Antitumor activity against mouse P388 cells allografted in BDF1 hybrid mouse assessed as increase of host life span at 200 ug/kg qd for 4 days; type: functional; details: P388, 96 h; how it was run: as §1
P388 [8] = assay: Antitumor activity against mouse P388 cells allografted in BDF1 hybrid mouse assessed as increase of host life span at 450 ug/kg qd for 4 days; type: functional; details: P388, 96 h; how it was run: as §1
P388 [9] = assay: Antitumor activity against mouse P388 cells allografted in BDF1 hybrid mouse assessed as increase of host life span at 75 ug/kg qd for 4 days; type: functional; details: P388, 96 h; how it was run: as §1

Compound | CC50 [2] [µg/mL] | other results
Cc1c2oc3c(C)c(N)cc(C(=O)N[C@@H]4C(=O)N[C@H](C(C)C)C(=O)N5CCC[C@H]5C(=O)N(C)CC(=O)N(C)[C@@H](C(C)C)C(=O)O[C@@H]4C)c3nc-2c(C(=O)N[C@@H]2C(=O)N[C@H](C(C)C)C(=O)N3CCC[C@H]3C(=O)N(C)CC(=O)N(C)[C@@H](C(C)C)C(=O)O[C@@H]2C)c(N)c1=O | 0.085 (≈ 0.0669 µM) | ILS at 0.15 mg/kg (P388 [1]): 164%
Cc1c2oc3c(C)c(NCc4ccccc4)cc(C(=O)N[C@@H]4C(=O)N[C@H](C(C)C)C(=O)N5CCC[C@H]5C(=O)N(C)CC(=O)N(C)[C@@H](C(C)C)C(=O)O[C@@H]4C)c3nc-2c(C(=O)N[C@@H]2C(=O)N[C@H](C(C)C)C(=O)N3CCC[C@H]3C(=O)N(C)CC(=O)N(C)[C@@H](C(C)C)C(=O)O[C@@H]2C)c(N)c1=O | 0.25 (≈ 0.184 µM) | ILS at 0.8 mg/kg (P388 [3]): 108%
Cc1c2oc3c(C)c(NCc4ccc(Cl)c(Cl)c4)cc(C(=O)N[C@@H]4C(=O)N[C@H](C(C)C)C(=O)N5CCC[C@H]5C(=O)N(C)CC(=O)N(C)[C@@H](C(C)C)C(=O)O[C@@H]4C)c3nc-2c(C(=O)N[C@@H]2C(=O)N[C@H](C(C)C)C(=O)N3CCC[C@H]3C(=O)N(C)CC(=O)N(C)[C@@H](C(C)C)C(=O)O[C@@H]2C)c(N)c1=O | 0.22 (≈ 0.154 µM) | ILS at 0.5 mg/kg (P388 [4]): 192%
Cc1c2oc3c(C)c(NCc4cccc(Oc5ccccc5)c4)cc(C(=O)N[C@@H]4C(=O)N[C@H](C(C)C)C(=O)N5CCC[C@H]5C(=O)N(C)CC(=O)N(C)[C@@H](C(C)C)C(=O)O[C@@H]4C)c3nc-2c(C(=O)N[C@@H]2C(=O)N[C@H](C(C)C)C(=O)N3CCC[C@H]3C(=O)N(C)CC(=O)N(C)[C@@H](C(C)C)C(=O)O[C@@H]2C)c(N)c1=O | 0.28 (≈ 0.193 µM) | ILS at 0.225 mg/kg (P388 [5]): 130%
Cc1c2oc3c(C)c(NCc4ccc(C(=O)O)cc4)cc(C(=O)N[C@@H]4C(=O)N[C@H](C(C)C)C(=O)N5CCC[C@H]5C(=O)N(C)CC(=O)N(C)[C@@H](C(C)C)C(=O)O[C@@H]4C)c3nc-2c(C(=O)N[C@@H]2C(=O)N[C@H](C(C)C)C(=O)N3CCC[C@H]3C(=O)N(C)CC(=O)N(C)[C@@H](C(C)C)C(=O)O[C@@H]2C)c(N)c1=O | 0.26 (≈ 0.185 µM) | ILS at 0.5 mg/kg (P388 [4]): 123%
CCCCCCCCNc1cc(C(=O)N[C@@H]2C(=O)N[C@H](C(C)C)C(=O)N3CCC[C@H]3C(=O)N(C)CC(=O)N(C)[C@@H](C(C)C)C(=O)O[C@@H]2C)c2nc3c(C(=O)N[C@@H]4C(=O)N[C@H](C(C)C)C(=O)N5CCC[C@H]5C(=O)N(C)CC(=O)N(C)[C@@H](C(C)C)C(=O)O[C@@H]4C)c(N)c(=O)c(C)c-3oc2c1C | 0.27 (≈ 0.195 µM) | ILS at 1.5 mg/kg (P388 [6]): 73%
Cc1c2oc3c(C)c(NCc4ccco4)cc(C(=O)N[C@@H]4C(=O)N[C@H](C(C)C)C(=O)N5CCC[C@H]5C(=O)N(C)CC(=O)N(C)[C@@H](C(C)C)C(=O)O[C@@H]4C)c3nc-2c(C(=O)N[C@@H]2C(=O)N[C@H](C(C)C)C(=O)N3CCC[C@H]3C(=O)N(C)CC(=O)N(C)[C@@H](C(C)C)C(=O)O[C@@H]2C)c(N)c1=O | 0.26 (≈ 0.193 µM) | ILS at 0.2 mg/kg (P388 [7]): 90%
Cc1c2oc3c(C)c(NCc4ccccn4)cc(C(=O)N[C@@H]4C(=O)N[C@H](C(C)C)C(=O)N5CCC[C@H]5C(=O)N(C)CC(=O)N(C)[C@@H](C(C)C)C(=O)O[C@@H]4C)c3nc-2c(C(=O)N[C@@H]2C(=O)N[C@H](C(C)C)C(=O)N3CCC[C@H]3C(=O)N(C)CC(=O)N(C)[C@@H](C(C)C)C(=O)O[C@@H]2C)c(N)c1=O | 0.26 (≈ 0.191 µM) | ILS at 0.45 mg/kg (P388 [8]): 145%
Cc1c2oc3c(C)c(NCc4ccc(C(F)(F)F)cc4)cc(C(=O)N[C@@H]4C(=O)N[C@H](C(C)C)C(=O)N5CCC[C@H]5C(=O)N(C)CC(=O)N(C)[C@@H](C(C)C)C(=O)O[C@@H]4C)c3nc-2c(C(=O)N[C@@H]2C(=O)N[C@H](C(C)C)C(=O)N3CCC[C@H]3C(=O)N(C)CC(=O)N(C)[C@@H](C(C)C)C(=O)O[C@@H]2C)c(N)c1=O | 0.26 (≈ 0.182 µM) | ILS at 0.5 mg/kg (P388 [4]): 100%
Cc1c2oc3c(C)c(NCc4ccc[nH]4)cc(C(=O)N[C@@H]4C(=O)N[C@H](C(C)C)C(=O)N5CCC[C@H]5C(=O)N(C)CC(=O)N(C)[C@@H](C(C)C)C(=O)O[C@@H]4C)c3nc-2c(C(=O)N[C@@H]2C(=O)N[C@H](C(C)C)C(=O)N3CCC[C@H]3C(=O)N(C)CC(=O)N(C)[C@@H](C(C)C)C(=O)O[C@@H]2C)c(N)c1=O | 0.26 (≈ 0.193 µM) | ILS at 0.2 mg/kg (P388 [7]): 90%
Cc1c2oc3c(C)ccc(C(=O)N[C@@H]4C(=O)N[C@H](C(C)C)C(=O)N5CCC[C@H]5C(=O)N(C)CC(=O)N(C)[C@@H](C(C)C)C(=O)O[C@@H]4C)c3nc-2c(C(=O)N[C@@H]2C(=O)N[C@H](C(C)C)C(=O)N3CCC[C@H]3C(=O)N(C)CC(=O)N(C)[C@@H](C(C)C)C(=O)O[C@@H]2C)c(N)c1=O [DACTINOMYCIN] (I: T[dV]P[Sar][NMeV] / II: T[dV]P[Sar][NMeV]; ester I:1-I:C, II:1-II:C; linker I:N-II:N via Actinocin(9to1)) | 0.01 (≈ 0.00797 µM) | ILS at 0.075 mg/kg (P388 [9]): 122%
